The test system of data set [1] is Escherichia coli. The data set is described as follows: Bactericidal activity against Escherichia coli. The data set is classed as functional.
Data set [2] has as its system Escherichia coli. As to the kind of experiment: Antimicrobial activity against Escherichia coli. Type of data set: functional.
The subject of data set [3] is Staphylococcus simulans. The data set is described as follows: Ratio of MBC99.9 to MIC for Staphylococcus simulans INCQS 00254 ATCC 27851. Type of data set: functional. The procedure, abridged: (§1)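 MBC/MIC ratio from the 24 h, 37°C microdilution MIC and the agar-plating MBC (99.9% growth inhibition). A ratio ≤2 was classed as bactericidal and ≥4 as bacteriostatic.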

Data set [4] has as its system Pseudomonas aeruginosa. As to the kind of experiment: Antimicrobial activity against Pseudomonas aeruginosa INCQS 00099 ATCC 27853 assessed as zone of inhibition at 5 mg/ml after 18 to 24 hrs by disc diffusion method. Type of data set: functional. The note with it: read-out: IZ. A general note: A growth-free zone around the sample is the usual read-out of agar diffusion tests.

The subject of data set [5] is Staphylococcus simulans. As to the kind of experiment: Antimicrobial activity against Staphylococcus simulans INCQS 00254 ATCC 27851 after 24 hrs by microdilution assay. Type of data set: functional. The following applies: INCQS 00254 ATCC 27851, 24 h.
Data set [6] has as its system Pseudomonas aeruginosa. As to the kind of experiment: Antimicrobial activity against Pseudomonas aeruginosa INCQS 00099 ATCC 27853 after 24 hrs by microdilution assay. The data set is classed as functional. The note with it: INCQS 00099 ATCC 27853, 24 h. A general note: Dilution methods test growth across graded concentrations, often in twofold steps.
The subject of data set [7] is Klebsiella pneumoniae. The data set is described as follows: Antimicrobial activity against Klebsiella pneumoniae INCQS 00083 ATCC 4352 assessed as zone of inhibition at 5 mg/ml after 18 to 24 hrs by disc diffusion method. Type of data set: functional. The note with it: read-out: IZ.
Data set [8] has as its system Staphylococcus aureus. The data set is described as follows: Antimicrobial activity against Staphylococcus aureus INCQS 00015 ATCC 25923 after 24 hrs by microdilution assay. The data set is classed as functional. The note with it: INCQS 00015 ATCC 25923, 24 h.
Data set [9] has as its system Proteus mirabilis. As to the kind of experiment: Antimicrobial activity against Proteus mirabilis INCQS 00095 ATCC 15290 assessed as zone of inhibition at 5 mg/ml after 18 to 24 hrs by disc diffusion method. The data set is classed as functional. The following applies: read-out: IZ.
In data set [10] the test system is Staphylococcus aureus. As to the kind of experiment: Antimicrobial activity against Staphylococcus aureus INCQS 00015 ATCC 25923 assessed as zone of inhibition at 5 mg/ml after 18 to 24 hrs by disc diffusion method. The data set is classed as functional. The following applies: read-out: IZ.
Data set [11] concerns Escherichia coli. As to the kind of experiment: Bactericidal activity against Escherichia coli INCQS 00033 ATCC 25922 incubated for 24 hrs followed by transfer of microbial suspension to agar plates and measured after 24 hrs post transfer by resazurin dye-based colorimetric analysis. The data set is classed as functional. The note with it: ATCC 25922 INCQS 00033, 24 h, read-out: MBC99.9. A digest of the protocol: (§2)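 For MBC, 10 µL from each clear MIC well was plated on agar and incubated 24 h at 37°C. MBC is the minimum concentration inhibiting 99.9% of growth. […] Triplicate.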
On the technique in general: Resazurin is reduced to fluorescent resorufin, in cell work by metabolically active cells.

Data set [12] has as its system Escherichia coli. As to the kind of experiment: Antimicrobial activity against Escherichia coli INCQS 00033 ATCC 25922 assessed as zone of inhibition at 5 mg/ml after 18 to 24 hrs by disc diffusion method. Type of data set: functional. The note with it: ATCC 25922 INCQS 00033, read-out: IZ.
Data set [13] relates to Pseudomonas aeruginosa. The data set is described as follows: Ratio of MBC99.9 to MIC for Pseudomonas aeruginosa INCQS 00099 ATCC 27853. Type of data set: functional. The procedure, abridged: as §1
For data set [14], the system named is Staphylococcus aureus. As to the kind of experiment: Antimicrobial activity against methicillin-resistant Staphylococcus aureus BMB9393 after 24 hrs by microdilution assay. The data set is classed as functional. The following applies: BMB9393, 24 h.
The subject of data set [15] is Staphylococcus aureus. The data set is described as follows: Bactericidal activity against methicillin-resistant Staphylococcus aureus BMB9393 incubated for 24 hrs followed by transfer of microbial suspension to agar plates and measured after 24 hrs post transfer by resazurin dye-based colorimetric analysis. Type of data set: functional. The note with it: BMB9393, 24 h, read-out: MBC99.9. The procedure, abridged: (§3)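 From MIC wells with no visible growth, 10 µL is transferred to agar plates and incubated 24 h at 37°C. MBC is the minimum concentration inhibiting 99.9% of growth. […] Triplicate.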

Data set [16] deals with Staphylococcus epidermidis. As to the kind of experiment: Bactericidal activity against Staphylococcus epidermidis INCQS 00016 ATCC 12228 at 256 ug/ml incubated for 24 hrs followed by transfer of microbial suspension to agar plates and measured after 24 hrs post transfer by resazurin dye-based colorimetric analysis. The data set is classed as functional, organism-based. The note with it: ATCC 12228 INCQS 00016. A digest of the protocol: as §2

Data set [17] deals with Pseudomonas aeruginosa. The data set is described as follows: Bactericidal activity against Pseudomonas aeruginosa INCQS 00099 ATCC 27853 incubated for 24 hrs followed by transfer of microbial suspension to agar plates and measured after 24 hrs post transfer by resazurin dye-based colorimetric analysis. Type of data set: functional. The following applies: INCQS 00099 ATCC 27853, 24 h, read-out: MBC99.9. The procedure, abridged:
as §2

Data set [18] deals with Staphylococcus aureus. As to the kind of experiment: Antimicrobial activity against methicillin-resistant Staphylococcus aureus BMB9393 assessed as zone of inhibition at 5 mg/ml after 18 to 24 hrs by disc diffusion method. The data set is classed as functional. The note with it: read-out: IZ.
The subject of data set [19] is Staphylococcus simulans. The data set is described as follows: Antimicrobial activity against Staphylococcus simulans INCQS 00254 ATCC 27851 assessed as zone of inhibition at 5 mg/ml after 18 to 24 hrs by disc diffusion method. The following applies: read-out: IZ. The data set is classed as functional.
The test system of data set [20] is Escherichia coli. The data set is described as follows: Ratio of MBC99.9 to MIC for Escherichia coli INCQS 00033 ATCC 25922. Type of data set: functional, ATCC 25922 INCQS 00033. The procedure, abridged:
as §1

Data set [21] in a line: Hemolytic activity against human erythrocytes assessed as hemolysis at 200 ug/ml after 3 hrs by spectrophotometric analysis relative to control. Type of data set: ADME, cell-based, Erythrocyte. The following applies: read-out: Activity. The procedure, abridged: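 Erythrocytes collected in citrate tubes, washed three times with PBS pH 7.4 by centrifugation and resuspended in PBS. Incubated with compounds at 200 µg/mL for 3 h at 37°C. Released hemoglobin was read in the supernatant at 545 nm against 1% Triton X-100 (complete lysis) and 1% DMSO (negative control). Below 10% hemolysis was taken as hemocompatible. Three independent experiments.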

The test system of data set [22] is Staphylococcus simulans. The data set is described as follows: Bactericidal activity against Staphylococcus simulans INCQS 00254 ATCC 27851 incubated for 24 hrs followed by transfer of microbial suspension to agar plates and measured after 24 hrs post transfer by resazurin dye-based colorimetric analysis. The note with it: INCQS 00254 ATCC 27851, 24 h, read-out: MBC99.9. The data set is classed as functional. The procedure, abridged:
as §2

In data set [23] the test system is Staphylococcus aureus. The data set is described as follows: Ratio of MBC99.9 to MIC for Staphylococcus aureus INCQS 00015 ATCC 25923. The data set is classed as functional. A digest of the protocol: as §1
The test system of data set [24] is Staphylococcus epidermidis. As to the kind of experiment: Antimicrobial activity against Staphylococcus epidermidis INCQS 00016 ATCC 12228 at 256 ug/ml after 24 hrs by microdilution assay. Type of data set: functional, organism-based. The following applies: ATCC 12228 INCQS 00016.
The test system of data set [25] is Staphylococcus aureus. As to the kind of experiment: Bactericidal activity against Staphylococcus aureus INCQS 00015 ATCC 25923 incubated for 24 hrs followed by transfer of microbial suspension to agar plates and measured after 24 hrs post transfer by resazurin dye-based colorimetric analysis. Type of data set: functional. The note with it: INCQS 00015 ATCC 25923, 24 h, read-out: MBC99.9. A digest of the protocol:
as §3

For data set [26], the system named is Enterococcus faecalis. The data set is described as follows: Antimicrobial activity against Enterococcus faecalis INCQS 00234 ATCC 29212 assessed as zone of inhibition at 5 mg/ml after 18 to 24 hrs by disc diffusion method. Type of data set: functional. The following applies: ATCC 29212 INCQS 00234, read-out: IZ.
Data set [27] concerns Escherichia coli. The data set is described as follows: Antimicrobial activity against Escherichia coli INCQS 00033 ATCC 25922 after 24 hrs by microdilution assay. Type of data set: functional. The following applies: ATCC 25922 INCQS 00033, 24 h.
The test system of data set [28] is Staphylococcus epidermidis. As to the kind of experiment: Antimicrobial activity against Staphylococcus epidermidis INCQS 00016 ATCC 12228 assessed as zone of inhibition at 5 mg/ml after 18 to 24 hrs by disc diffusion method. The data set is classed as functional. The note with it: ATCC 12228 INCQS 00016, read-out: IZ.

Structures are written as SMILES. ≈ marks a conversion by molar mass, not a printed value. Calls of active or inactive are those of the source. No cut-off for these calls is given here.

For orientation: MIC means the least concentration at which growth counts as inhibited.

For `COC(=O)c1c(C)nc(C)c2c1C(=O)C(Br)=C(Nc1ccc(OC)cc1)C2=O`, in [1], the MBC was 2 to 4 µg/mL (≈ 4.49 to 8.98 µM). Also, the minimal inhibitory concentration (MIC) in [2] is 2 to 4 µg/mL (≈ 4.49 to 8.98 µM).
Take `NC1=C(Cl)C(=O)c2ccccc2C1=O`: the Ratio in data set [3], in data set [13], in [20] and in data set [23] was 1 throughout. For the same molecule, the zone of inhibition at 5000 µg/mL in data set [4] amounted to 15 mm; in data set [7], 0 mm; in data set [9], 0 mm; in [10], 12 mm; in [12] it was 10 mm; in [18] it was 20 mm. In addition, the figures for the zone of inhibition at 5000 µg/mL in [19], in data set [26] and in data set [28] were 14 mm, 0 mm and 21 mm, respectively. The MIC in [5] was 128 µg/mL (≈ 617 µM); in data set [6], 16 µg/mL (≈ 77.1 µM); in [8], 64 µg/mL (≈ 308 µM); in data set [14], 64 µg/mL (≈ 308 µM); in data set [27] it was 128 µg/mL (≈ 617 µM). Also, the MBC in [11] stood at 128 µg/mL (≈ 617 µM); in data set [15], 64 µg/mL (≈ 308 µM); in [17], 16 µg/mL (≈ 77.1 µM); in [22] it was 128 µg/mL (≈ 617 µM); in data set [25] it was 64 µg/mL (≈ 308 µM). Further, the result in data set [16] and in data set [24] was inactive. Moreover, the hemolysis at 3 h, 200 ug/ml in data set [21] lay within 10.1 to 14.4%.
With `COC(=O)c1c(CBr)nc(C)c2c1C(=O)C(Br)=C(Nc1ccc(Cl)cc1)C2=O`, the MBC in [1] lay within 2 to 4 µg/mL (≈ 3.78 to 7.57 µM). Also, the MIC in [2] is 2 to 4 µg/mL (≈ 3.78 to 7.57 µM).

The values above are taken from ChEMBL document CHEMBL4270541, “Synthesis and antimicrobial evaluation of amino sugar-based naphthoquinones and isoquinoline-5,8-diones and their halogenated compounds” (Eur J Med Chem, 2018).
